Bioassay records deposited in PubChem BioAssay by several laboratories.
Shown are actives, neighbours in structure and some others; about 2.4% of the full set was active somewhere.
PfGluPho inh – PfG6PD (Plasmodium falciparum) enzyme inhibition | 350,000 tested, 0.78% active | AID 504690 | inhibition, % at 20 µM | PfGluPho enzyme, NADPH resazurin-diaphorase fluorescence;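 active = inhibition reaching at least a set limit at 20 µM in the primary screen, cut at about 59% in these data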
HKDC1 inh – inhibitors of human hexokinase HKDC1. recombinant HKDC1, G6PDH/diaphorase resazurin coupled fluorescence. inhibition, % at 20 µM. 340,000 tested, 0.16% active. AID 493160;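 active = inhibition above about 35% when tested at 20 µM, limit read from the data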
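Material – in-house recombinant HK5 (HKDC1) enzyme · Quantity – HKDC1 at 5 µg/mL · Buffer or medium – pH 8.0 Tris buffer with 10 mM MgCl2 · Reagent – glucose with 1 mM ATP · Dosing – single 20 µM dose · Times – reaction time 90 min, room temperature, protected from light · Technique – resorufin fluorescence at 613 nm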
A3G deaminase – inhibitors of human APOBEC3G DNA deaminase; recombinant A3G, ssDNA deamination FAM/TAMRA fluorescence; inhibition, % at 20 µM; 330,000 tested, 0.28% active; AID 493012;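 active = inhibition of at least 40% at 20 µM, with no more than 30% in the related APOBEC3A deaminase screen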
Target sequence (Q9HC16 whole entry, looked up): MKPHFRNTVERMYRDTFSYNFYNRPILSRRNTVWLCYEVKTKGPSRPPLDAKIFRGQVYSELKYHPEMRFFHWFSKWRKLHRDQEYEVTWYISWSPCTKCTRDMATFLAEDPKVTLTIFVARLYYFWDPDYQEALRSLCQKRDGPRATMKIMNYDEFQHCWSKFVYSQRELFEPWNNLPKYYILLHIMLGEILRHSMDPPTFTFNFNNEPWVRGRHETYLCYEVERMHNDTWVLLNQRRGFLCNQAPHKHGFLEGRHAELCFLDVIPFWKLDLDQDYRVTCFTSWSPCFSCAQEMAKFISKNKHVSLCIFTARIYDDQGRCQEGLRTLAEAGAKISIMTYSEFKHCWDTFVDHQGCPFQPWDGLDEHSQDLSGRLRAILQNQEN
PfM18AAP inh – PfM18AAP enzyme inhibition; recombinant PfM18AAP, H-Glu-NHMec fluorogenic cleavage; inhibition, % at 7.35 µM; 290,000 tested, 1.2% active;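 active = inhibition above the campaign mean inhibition over all tested compounds plus 3 SD, cut at about 28% in these data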
APOBEC3A inh – human APOBEC3A DNA deaminase inhibition; P31941; recombinant A3A, FAM/TAMRA ssDNA deamination fluorescence; inhibition, % at 20 µM; 330,000 tested, 0.41% active; AID 493011;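 active = at least 40% inhibition at 20 µM here, with at most 30% in a related deaminase screen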
Target sequence (P31941 whole entry, looked up): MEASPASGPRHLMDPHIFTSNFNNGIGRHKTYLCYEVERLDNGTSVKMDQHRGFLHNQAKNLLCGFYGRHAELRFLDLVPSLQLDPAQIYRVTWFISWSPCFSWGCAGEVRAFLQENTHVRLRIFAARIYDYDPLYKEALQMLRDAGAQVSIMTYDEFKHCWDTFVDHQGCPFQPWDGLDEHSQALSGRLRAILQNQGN
UBC9 SUMO inh – blocks human SUMOylation mediated by UBC9; 290,000 tested, 0.36% active; inhibition, % at 35 µM; P63279; AID 2006; HTRF SUMOylation assay, SAE1/SAE2 + UBC9, in vitro; in the data active = inhibition above about 50%, passing the limit was not always enough
PfGluPho conf – confirmation of Plasmodium falciparum G6PD inhibitors; shares compounds with PfGluPho inh; recombinant PfGluPho, NADPH-diaphorase-resazurin fluorescence; inhibition, % at 20 µM; 2,400 tested, 34% active; AID 504753;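 active = inhibition of at least 50% at 20 µM in any single replicate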
Diaphorase 10uM – counter-screen for P. falciparum G6PD inhibitors: diaphorase inhibitors, oxidizers | inhibition, % at 20 µM | diaphorase-coupled resazurin reduction, fluorescence, NADPH 10 uM | shares compounds with PfGluPho inh | 820 tested, 39% active;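 active = average inhibition reaching 50% or more with the compound at 20 µM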;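 note: resorufin red fluorescence formed as diaphorase reduces resazurin using NADPH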
Diaphorase 30uM – inhibits diaphorase or oxidizes, flagging false PfG6PD hits | shares compounds with PfGluPho inh | Diaphorase/resazurin coupled assay, resorufin fluorescence, 30 uM NADPH | inhibition, % at 20 µM | 820 tested, 29% active | AID 504863;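 active = inhibition averaging 50% or more, tested at 20 µM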
Large screens that a line does not name were inactive (follow-up assays come after a bar, where shown).

CC(C)Cc1c2c([nH]c(=S)c1C#N)CCCC2	PfGluPho inh 70 | PfGluPho conf inactive
CC(=O)c1ccc(N2CCN(C3CCC(C(C)(C)C)CC3)CC2)cc1 (stereo unspecified)	none
CC(=O)c1cccc(N(C(=O)Cn2nnc3ccccc32)C(C(=O)NC2CCCCC2)c2cn(C)nc2C)c1 (stereo unspecified)	none
CC1=CC(=O)N(c2cccc3c(N4C(=O)C=C(C)C4=O)cccc23)C1=O	none (no result: A3G deaminase, PfM18AAP inh, APOBEC3A inh, UBC9 SUMO inh)
CCC(=O)Nc1ccc(N2CCOCC2)c(S(=O)(=O)Nc2ccc(Cl)cc2)c1	PfGluPho inh 61.0 (no result: PfM18AAP inh, UBC9 SUMO inh) | PfGluPho conf inactive
COC(=O)c1ccc(Cc2ccc(C(=O)OC)o2)o1	none
O=S(=O)(c1ccccc1)N1CCN=C1SCc1ccccc1Cl	PfGluPho inh 78 | PfGluPho conf inactive
COc1ccc([N+](=O)[O-])cc1/C=N/NC(=O)CNC(=O)C(c1ccccc1)c1ccccc1	PfGluPho inh 139 | PfGluPho conf 86 | Diaphorase 10uM 85 | Diaphorase 30uM 80
Cc1cc(NC(=O)c2oc3ccccc3c2C)ccc1-n1cnnn1	PfGluPho inh 111 | PfGluPho conf 73 | Diaphorase 10uM 72 | Diaphorase 30uM inactive
O=C(NC(=S)Nc1ccc(-c2ccc(CO)o2)cc1)c1cccs1	PfGluPho inh 81 | PfGluPho conf inactive
CCc1ccc(NC(=O)c2c(Cl)nc(C)c(Cl)c2C)cc1	PfGluPho inh 84.2 | PfGluPho conf inactive
CC(C(=O)Nc1ccccc1)N(C)CCOc1ccccc1 (stereo unspecified)	none
O=c1[nH]c(CN2CCN(c3ccccc3)CC2)nc2scc(-c3ccccc3)c12	none
Cc1cc(NC(=O)c2ccno2)no1	none
Cc1ccc(/C=N/NC(=O)CSCc2ccc(Cl)cc2)cc1	PfGluPho inh 59 | PfGluPho conf inactive
CCOC(=O)c1c(OCC)[nH]c2c1cc(O)c1ccccc12	PfGluPho inh 69 | PfGluPho conf 49 | Diaphorase 10uM inactive | Diaphorase 30uM inactive
CC1CCN(c2ccc(C(=O)Nc3ccc4c(c3)OCO4)cc2[N+](=O)[O-])CC1	PfGluPho inh 62 | PfGluPho conf inactive
Cc1c(/C=C/C(=O)c2ccc(C(C)C)cc2)cnn1C	PfGluPho inh 68 | PfGluPho conf inactive
COc1cccc(C2(c3cccc(OC)c3)CC2C(=O)Nc2cccc3ccccc23)c1 (stereo unspecified)	none
Cc1ccc(Cc2c(-c3ccc(C)cc3)nc3ccc(Cl)cn23)cc1	PfGluPho inh 77.1 (no result: HKDC1 inh, A3G deaminase, PfM18AAP inh, APOBEC3A inh, UBC9 SUMO inh) | PfGluPho conf inactive
CSC1=NSC2=NC(=O)/C(=C/c3coc4ccccc4c3=O)C(=N)N12	none (no result: A3G deaminase, APOBEC3A inh)
O=C(Nc1cccnc1)c1ccc(N2CCOCC2)c([N+](=O)[O-])c1	none
C[N+]1(CC2COC3(CCCCC3)O2)CCCC1 (stereo unspecified)	none
CC(C)(C)Cc1c(-c2ccc(Br)cc2)nc2ccc(Br)cn12	none (no result: HKDC1 inh, A3G deaminase, PfM18AAP inh, APOBEC3A inh, UBC9 SUMO inh)
Cc1cccc(NC(=O)c2ccc(N3CCOCC3)c([N+](=O)[O-])c2)n1	PfGluPho inh 70 | PfGluPho conf inactive
O=C(O)C1CC=CCC1C(=O)NNc1c(Cl)cc(Cl)cc1Cl (stereo unspecified)	none
N#CC(C#N)=C1C=CC=CN1/C(=C\c1ccccc1Cl)C(=O)c1ccccc1	PfGluPho inh 78.2 (no result: A3G deaminase, APOBEC3A inh) | PfGluPho conf 56.6 | Diaphorase 10uM inactive | Diaphorase 30uM inactive
CCN1CCN(C(=S)c2ccc(O)cc2)CC1	PfGluPho inh 70, PfM18AAP inh 47 | PfGluPho conf 53 | Diaphorase 10uM inactive | Diaphorase 30uM inactive
Cc1ccc(-c2nn3c(C)nnc3c3ccccc23)cc1S(=O)(=O)NC(C)c1ccccc1 (stereo unspecified)	none
C=CCn1c(-c2cccc(S(=O)(=O)N3CCOCC3)c2)n[nH]c1=S	none (no result: PfM18AAP inh, UBC9 SUMO inh)
Cc1ccc(Cc2c(-c3ccc(Cl)cc3)nc3ccc(Cl)cn23)cc1	PfGluPho inh 86.2 (no result: HKDC1 inh, A3G deaminase, PfM18AAP inh, APOBEC3A inh, UBC9 SUMO inh) | PfGluPho conf inactive
CCOC(=O)c1c2ccc(OCC(=O)NN)cc2n2ccccc12	none (no result: UBC9 SUMO inh) | PfGluPho conf 58.6 | Diaphorase 10uM 60.7 | Diaphorase 30uM inactive
COC(=O)/C(=N/Nc1ccccc1)N1CCCc2ccccc21	none | PfGluPho conf inactive
CCOc1ccc(-c2c(C(=O)N/N=C/c3sccc3C)nnn2-c2nonc2N)cc1	none
COc1ccccc1/C=N/NC(=O)CSc1cc(C)nc2ccccc12	PfGluPho inh 83 | PfGluPho conf 68 | Diaphorase 10uM 69 | Diaphorase 30uM 53
CN(C)c1cccc2c1c(NC(=O)c1ccc(F)cc1)nn2C	PfGluPho inh 74 | PfGluPho conf 57 | Diaphorase 10uM inactive | Diaphorase 30uM inactive
CCO[C@H]1OC(C(=O)N2CCN(Cc3ccc4c(c3)OCO4)CC2)=C[C@@H](c2ccc(Br)cc2)[C@@H]1CCCO	none
Clc1ccc(OCCCN2CCCC2)cc1Cl	none
Cc1ccc(OCC(=O)NCCO)c(Br)c1	none
Cc1ccc2nc(N(CCCN(C)C)C(=O)c3ccc4ncsc4c3)sc2c1	PfGluPho inh 60 | PfGluPho conf inactive
CCN1CCN(c2ccc(S(=O)(=O)N3CCCCC3)cc2NC(=O)COc2ccccc2)CC1	none (no result: PfM18AAP inh, UBC9 SUMO inh)
COc1ccc(CCCC(=O)NCC(=O)N/N=C/c2cc(Cl)ccc2OC)cc1	PfGluPho inh 83 | PfGluPho conf 55 | Diaphorase 10uM 59 | Diaphorase 30uM 53
Cc1ccccc1NC(=O)c1c(Cl)nc(C)c(Cl)c1C	none
CCOC(=O)c1c(NC(=O)CN(CC)CC)sc2c1CCC2	none
COc1ccc(S(=O)(=O)N2CCCCC2)cc1NS(=O)(=O)c1ccccc1F	none
O=C(N/N=C/c1ccc(N2CCOCC2)o1)c1cccc([N+](=O)[O-])c1	PfGluPho inh 70 | PfGluPho conf inactive
CC1CN(C(c2ccco2)c2sc3ncnn3c2O)CC(C)O1 (stereo unspecified)	none
Cc1ccc(-c2c(C(=O)N/N=C/c3ccc(C)o3)nnn2-c2nonc2N)cc1	PfGluPho inh 79 | PfGluPho conf 60 | Diaphorase 10uM 63 | Diaphorase 30uM inactive
COCC(=O)N(Cc1cc2cc(OC)ccc2[nH]c1=O)c1ccccc1OC	none
CN(C)c1ccc(C(=S)N2CCN(Cc3ccccc3)CC2)cc1	PfGluPho inh 69, PfM18AAP inh 55 | PfGluPho conf inactive
O=C(Nc1ccc(N2CCOCC2)cc1)C1CCCN(S(=O)(=O)c2ccccc2)C1 (stereo unspecified)	none
COc1cc(/C=C/C(=O)c2ccc([N+](=O)[O-])o2)ccc1O	PfGluPho inh 77.1 (no result: PfM18AAP inh, UBC9 SUMO inh) | PfGluPho conf 60.3 | Diaphorase 10uM inactive | Diaphorase 30uM inactive
